Source: ChEMBL document CHEMBL1157655, “Design and synthesis of novel series of pyrrole based chemotypes and their evaluation as selective aldose reductase inhibitors. A case of bioisosterism between a carboxylic acid moiety and that of a tetrazole” (Bioorg Med Chem, 2010)

Key:
[1] = tested on: Radical scavenging activity; test: Antioxidant activity assessed as DPPH radical scavenging activity at 0.2 mM; assay type: functional
Outline: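 Compounds in absolute ethanol added to an equal volume of ethanolic DPPH to give final 0.2–0.0125 mM compound and 0.2 mM DPPH. Continual absorbance decrease at 517 nm followed. Trolox reference. Triplicate.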

[2] = Antioxidant activity against AAPH-induced lipid peroxidation in unilamellar DOPC liposomes after 80 mins by thiocyanate reagent method; assay type: functional
Outline: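 DOPC unilamellar liposomes (final 0.8 mM, phosphate buffer 20 mM pH 7.4) incubated with test compound (10–300 µM range stated) and AAPH (final 10 mM) at 50 °C for 80 min. Aliquots extracted with ice-cold CHCl3/MeOH (2:1) containing BHT. Lipid hydroperoxide determined by thiocyanate method, absorbance at 500 nm, quantified against cumene hydroperoxide calibration curve. Triplicate.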

[3] = target: Aldo-keto reductase family 1 member B1 (Rattus norvegicus) (UniProt P07943); test: Inhibition of aldose reductase in Fischer-344 rat lens homogenate at 0.1 mM by spectrometric analysis
[4] = target: T1, Aldo-keto reductase family 1 member A1 (Rattus norvegicus) (UniProt P51635); test: Inhibition of rat kidney aldehyde reductase at 0.1 mM after 20 mins by spectrometric analysis
T1 sequence (whole entry): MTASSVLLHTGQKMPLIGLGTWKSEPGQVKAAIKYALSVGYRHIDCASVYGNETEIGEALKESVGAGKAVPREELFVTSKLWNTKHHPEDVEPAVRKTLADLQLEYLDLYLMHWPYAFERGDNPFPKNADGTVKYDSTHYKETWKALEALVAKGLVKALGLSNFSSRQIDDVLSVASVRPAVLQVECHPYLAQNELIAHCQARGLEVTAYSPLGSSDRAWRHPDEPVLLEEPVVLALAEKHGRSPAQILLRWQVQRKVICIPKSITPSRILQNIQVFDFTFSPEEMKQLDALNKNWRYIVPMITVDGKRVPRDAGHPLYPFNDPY

[5] = target: Aldo-keto reductase family 1 member B1 (Rattus norvegicus, UniProt P07943); test: Inhibition of aldose reductase in Fischer-344 rat lens homogenate by spectrometric analysis

| IC50 [2] [µM] | inhibition [3] [%] | inhibition [4] [%] | IC50 [5] [µM] | Structure (SMILES) | Activity [1] [%] |
| --- | --- | --- | --- | --- | --- |
| 93.5 |  |  |  | Cc1c(C)c2c(c(C)c1O)CCC(C)(C(=O)O)O2 (stereo not drawn) [TROLOX] | 98 |
|  | 6 | 41 |  | O=C(c1ccccc1)c1ccn(CCc2nn[nH]n2)c1 |  |
|  | 41 | 35 |  | O=C(c1ccccc1)c1ccn(CCCc2nn[nH]n2)c1 |  |
| > 300 |  | 18 | 20 | O=C(c1ccccc1)c1cccn1-c1nn[nH]n1 | 10 |
|  | 40 | 23 |  | O=C(c1ccccc1)c1ccn(Cc2nn[nH]n2)c1 |  |
| > 300 |  | 18 | 18 | O=C(c1ccccc1)c1ccn(-c2nn[nH]n2)c1 | 10 |
|  |  | 22 | 6.04 | O=C(O)CCCn1ccc(C(=O)c2ccccc2)c1 |  |
|  |  | 20 | 9.7 | O=C(O)CCn1ccc(C(=O)c2ccccc2)c1 |  |
| > 300 |  | 34 |  | O=C(O)Cn1ccc(C(=O)c2ccccc2)c1 | 10 |
